Activity calls are given as the source filed them.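 Rule for the calls, unless noted: active = potentiation averaged over duplicate wells exceeding buffer-only control mean by more than 3 SD; inactive = the rest.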
Columns and labels:
[1] = thallium flux activation in parental CHO cells, counter-screen for KCNQ1 potentiator project (AID 493006;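 active = duplicate-averaged activation above buffer control mean plus 5 SD of those controls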); conditions: parental CHO-K1 cells, FluxOR thallium flux, at 10 µM; stronger effect = higher value
Summary of the method: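 Assay system: Untransfected host CHO-K1 cells with FluxOR thallium dye | Probe or stimulus: Potassium/thallium depolarization pulse | Schedule: Overnight 37 °C plating, 90 min RT dye, 20 min compound | Detection: Kinetic thallium-flux fluorescence | Read-out: Max-minus-min fluorescence over baseline, percent of buffer-to-R-L3 span | Benchmarks: Low control buffer, high control R-L3 activator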

[2] = target: Potassium voltage-gated channel subfamily KQT member 1 (Homo sapiens) (UniProt P51787); assay: KCNQ1 potassium channel potentiators, confirmation, FluxOR thallium flux, CHO cells, duplicates (AID 493007); conditions: KCNQ1 cell line, FluxOR thallium flux fluorescence, at 10 µM; stronger effect = higher value, % of reference activator effect, buffer zero;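 for outcome: cells depolarized by a potassium plus thallium sulfate stimulus after compound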
Summary of the method: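 Material: KCNQ1-expressing CHO cell line; Incubation: FluxOR dye loading 90 min, compound exposure 20 min, room temperature; Detection: FluxOR Tl+ flux fluorescence, 10 s baseline plus 110 s recording; Read-out: percent activation between buffer and R-L3 responses; Control set: buffer-only wells as 0% and R-L3 activator as 100%; Replication: duplicate wells per compound.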

[3] = target: Potassium voltage-gated channel subfamily KQT member 2 (Rattus norvegicus) (UniProt O88943); assay: rat KCNQ2 channel potentiation, selectivity assay for KCNQ1 potentiator project, KCNQ2-CHO-K1 cells (AID 493009;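 active = mean duplicate potentiation above the buffer control mean plus 5 SD of buffer wells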;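 note: assay conditions were tuned for KCNQ1 rather than KCNQ2 modulators; signal is max minus min fluorescence divided by baseline after thallium stimulus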); conditions: FluxOR thallium flux fluorescence, at 10 µM; stronger effect = higher value, scaled: buffer 0, activator control 100
[4] = target: Potassium voltage-gated channel subfamily KQT member 1 (Homo sapiens) (UniProt P51787); assay: KCNQ1 channel current potentiators, confirmation, orthogonal assay for KCNQ1 potentiator project, IonWorks patch clamp, KCNQ1-CHO cells (AID 493184;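 active = current rise at least 3 SD above the untreated control mean in each of two repeat wells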); conditions: automated patch clamp current, at 10 µM; stronger effect = higher value
Summary of the method: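 assay system = KCNQ1-expressing CHO cells | medium = external bath solution at pH 7.4 | probe or stimulus = 2,000 ms depolarization, -90 to +40 mV | compound dosing = 10 µM final, single point | measured by = automated voltage clamp, amphotericin B perforated patch | measure = percent current increase versus pre-compound level | replication = duplicates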

Sequence of Potassium voltage-gated channel subfamily KQT member 2 (Rattus norvegicus) (O88943 whole entry, looked up): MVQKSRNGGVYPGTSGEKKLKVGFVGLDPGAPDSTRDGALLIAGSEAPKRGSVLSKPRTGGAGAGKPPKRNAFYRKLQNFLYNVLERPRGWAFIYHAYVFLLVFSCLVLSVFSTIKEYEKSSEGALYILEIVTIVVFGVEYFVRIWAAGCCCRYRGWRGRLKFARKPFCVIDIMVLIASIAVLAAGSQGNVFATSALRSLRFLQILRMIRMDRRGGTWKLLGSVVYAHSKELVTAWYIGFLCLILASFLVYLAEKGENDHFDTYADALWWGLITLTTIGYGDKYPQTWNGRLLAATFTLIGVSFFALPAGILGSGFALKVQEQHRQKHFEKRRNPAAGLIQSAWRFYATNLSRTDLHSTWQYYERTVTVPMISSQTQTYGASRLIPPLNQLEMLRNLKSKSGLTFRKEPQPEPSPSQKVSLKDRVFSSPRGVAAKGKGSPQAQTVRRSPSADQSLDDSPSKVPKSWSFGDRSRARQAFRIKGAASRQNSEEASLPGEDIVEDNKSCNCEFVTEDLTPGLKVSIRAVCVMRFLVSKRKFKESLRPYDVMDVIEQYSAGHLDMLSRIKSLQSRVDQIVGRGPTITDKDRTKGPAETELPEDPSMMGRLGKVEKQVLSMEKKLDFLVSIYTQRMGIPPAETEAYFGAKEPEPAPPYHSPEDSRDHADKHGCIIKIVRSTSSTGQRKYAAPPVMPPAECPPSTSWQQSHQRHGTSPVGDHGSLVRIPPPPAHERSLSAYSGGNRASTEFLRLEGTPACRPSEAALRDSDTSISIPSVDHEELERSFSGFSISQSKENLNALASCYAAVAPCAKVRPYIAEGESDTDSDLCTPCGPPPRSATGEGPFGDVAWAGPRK
Sequence of Potassium voltage-gated channel subfamily KQT member 1 (Homo sapiens) (P51787 whole entry, looked up): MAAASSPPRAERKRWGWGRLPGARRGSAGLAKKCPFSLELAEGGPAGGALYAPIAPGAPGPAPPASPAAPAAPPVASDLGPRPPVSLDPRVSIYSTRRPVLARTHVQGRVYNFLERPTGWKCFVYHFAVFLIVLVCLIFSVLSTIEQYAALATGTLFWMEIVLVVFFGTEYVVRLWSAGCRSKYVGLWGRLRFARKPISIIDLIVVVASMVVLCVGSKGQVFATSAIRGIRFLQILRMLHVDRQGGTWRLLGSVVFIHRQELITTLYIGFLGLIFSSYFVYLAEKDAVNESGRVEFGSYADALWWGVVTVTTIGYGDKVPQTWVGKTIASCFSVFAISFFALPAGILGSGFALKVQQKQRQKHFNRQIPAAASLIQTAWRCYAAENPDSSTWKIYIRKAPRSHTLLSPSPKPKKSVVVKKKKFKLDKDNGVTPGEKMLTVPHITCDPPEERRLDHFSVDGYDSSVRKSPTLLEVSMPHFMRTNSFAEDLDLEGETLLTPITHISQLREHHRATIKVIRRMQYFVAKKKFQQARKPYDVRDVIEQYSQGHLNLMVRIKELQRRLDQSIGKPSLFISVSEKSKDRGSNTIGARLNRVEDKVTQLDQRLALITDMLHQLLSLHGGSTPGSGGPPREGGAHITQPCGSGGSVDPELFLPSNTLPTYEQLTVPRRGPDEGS

SMILES	outcome [1]	outcome [2]	outcome [3]	outcome [4]	activation [1]	potentiation [2]	potentiation [3]
C=C(C)CNC(=O)c1ccc(OC2CCN(C(=O)COC)CC2)cc1	inactive	inactive	inactive	inactive	–	–	–
C=CCn1c(=S)[nH]c2scc(-c3ccc(C)o3)c2c1=O	–	–	–	inactive	550% (active)	276% (active)	580% (active)
CC(C)CN=Cc1c(O)c([N+](=O)[O-])cc2oc3c(c12)CCCC3	inactive	inactive	inactive	inactive	–	–	–
Cc1ccccc1NS(=O)(=O)c1ccc2[nH]cc(C(=O)N(C)Cc3ccco3)c(=O)c2c1	inactive	–	inactive	inactive	–	44% (active)	–
O=C(c1ccccc1)N1CCCC(c2ccc(Cl)cc2)=N1	inactive	inactive	inactive	inactive	–	–	–
Cc1nn(-c2ccccc2)c2nc(C(Cl)(Cl)Cl)[nH]c(=O)c12	–	inactive	inactive	inactive	145% (active)	–	–
CCC(=O)NC(=Nc1nc2ccccc2s1)NC(=O)CC	inactive	inactive	inactive	inactive	–	–	–
CC(Oc1ccc(Cl)cc1Cl)C(=O)NC(=S)N1CCc2ccccc21 (centres undefined)	–	–	–	inactive	151% (active)	120% (active)	172% (active)
O=C1CCC(c2ccc(-n3ccnc3)cc2)=NN1	inactive	inactive	inactive	inactive	–	–	–
CCOC(=O)NC(=S)Nc1ccc(C(C)(C)C)cc1	inactive	–	inactive	inactive	–	20% (active)	–
COc1ccc(-n2cc(-c3ccccc3)c3c(=S)nc[nH]c32)cc1	–	–	–	inactive	137% (active)	38% (active)	172% (active)
O=C(NCc1ccco1)c1ccc(=O)oc1	inactive	inactive	inactive	inactive	–	–	–
CCOc1ccc(N2CC(C(=O)Nc3cc(Cl)ccc3-n3cncn3)CC2=O)cc1 (centres undefined)	inactive	inactive	inactive	inactive	–	–	–
COc1cccc(OC)c1OCCOCCN1CCN(C)CC1	inactive	inactive	inactive	inactive	–	–	–
CC1(C)Cc2c(sc3[nH]c(=S)n(Cc4ccccc4)c(=O)c23)CO1	–	–	–	inactive	191% (active)	63% (active)	198% (active)
CC1CN(C(=S)NC(=O)c2ccc(Cl)cc2)CC(C)O1 (centres undefined)	–	–	–	inactive	144% (active)	24% (active)	152% (active)

SMILES	outcome [1]	outcome [2]	outcome [3]	outcome [4]	activation [1]	potentiation [2]	potentiation [3]
CC1(c2ccccc2)CC(C)(C)N2C(=O)/C(=C3\SC(=S)NC3=O)c3cccc1c32 (centres undefined)	–	–	–	inactive	684% (active)	292% (active)	520% (active)
CN(C)c1nc(=Nc2cccc(Cl)c2)ss1	–	–	–	inactive	312% (active)	119% (active)	273% (active)
CN=C1c2cc3cc(OC)ccc3n2CCN1Cc1ccccc1	inactive	inactive	inactive	inactive	–	–	–
CC(/C=C1\SC(=S)N(NS(=O)(=O)c2ccccc2)C1=O)=C\c1ccccc1	–	–	–	inactive	304% (active)	157% (active)	318% (active)
C=CCN1C(=O)C(CC(=O)NCC)SC1=Nc1ccc(S(N)(=O)=O)cc1 (centres undefined)	inactive	inactive	inactive	inactive	–	–	–
CSc1ccccc1NC(=O)c1ccc2c(c1)CCN2S(C)(=O)=O	inactive	inactive	inactive	inactive	–	–	–
O=C(Nc1cc(=O)[nH]c(=O)[nH]1)c1cccc(Br)c1	inactive	inactive	inactive	inactive	–	–	–
COc1ccc(/C=C2/S/C(=N/N=C3\CC4CCC3(C)C4(C)C)NC2=O)cc1 (centres undefined)	inactive	–	–	inactive	–	21% (active)	186% (active)
Cc1[nH]c(=S)sc1Cc1ccc(F)cc1	–	–	–	inactive	286% (active)	101% (active)	300% (active)
COc1cccc(C(=O)NNC(=O)C(=O)Nc2ccc(OC)cc2OC)c1	–	–	–	inactive	178% (active)	41% (active)	202% (active)
CC(NC(=S)NC(=O)c1ccccc1Br)c1ccccc1 (centres undefined)	inactive	–	–	inactive	–	84% (active)	184% (active)
Cn1c(=O)nc2n(Cc3ccccc3)c3ccccc3cc-2c1=O	inactive	inactive	inactive	inactive	–	–	–
NC(=S)n1[nH]c(-c2ccc([N+](=O)[O-])cc2)c(N=Nc2cccc(Cl)c2)c1=O	–	–	–	inactive	150% (active)	34.5% (active)	179% (active)
Nc1c(-c2ccccc2)cnc2c(-c3ccccc3)cnn12	inactive	inactive	inactive	inactive	–	–	–
Nc1nc(C23CC4CC(CC(C4)C2)C3)cs1	inactive	inactive	–	inactive	–	–	168% (active)

— PubChem BioAssay
